Each structure is given as a SMILES string. The source made the active and inactive calls. The rule behind the calls is not given here.

IC50 and Activity data for seven compounds are collected here from ChEMBL document CHEMBL3861970, “Penipyridones A-F, Pyridone Alkaloids from Penicillium funiculosum” (J Nat Prod, 2016).

Assay type in all cases: functional, cell-based
Assay [1] can be described thus: Cytotoxicity against human K562 cells assessed as growth inhibition after 48 hrs by SRB assay. The following applies: K562, 48 h.
A short description of assay [2]: Cytotoxicity against human HL60 cells assessed as growth inhibition after 48 hrs by SRB assay. Conditions: HL-60, 48 h.
Assay [3] in a line: Cytotoxicity against human HeLa cells assessed as growth inhibition after 48 hrs by SRB assay.
A short description of assay [4]: Cytotoxicity against human A549 cells assessed as growth inhibition after 48 hrs by SRB assay. The following applies: A549, 48 h.
Assay [5] deals with HepG2. The assay is described as follows: Lipid lowering activity in human HepG2 cells assessed as decrease in oleic acid elicited lipid accumulation at 10 uM treated 12 hrs post oleic acid addition measured 6 hrs post dose by oil-red O staining method. In outline:
(§1)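 HepG2 cells (ATCC origin) grown in DMEM with 10% FBS and penicillin/streptomycin to 70–80% confluence. They were loaded with 100 μM oleic acid in DMEM for 12 h, then exposed for 6 h to 10 μM compound, lovastatin as positive control, or oleic acid alone. Read-outs were Oil-Red O staining (n = 8) or TC/TG determination (n = 3). Each experiment was repeated at least three times; means ± SEM.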

Assay [6] concerns HepG2. Description: Lipid lowering activity in human HepG2 cells assessed as decrease in total cholesterol level at 10 uM treated 12 hrs post oleic acid addition measured 6 hrs post dose. The essentials: as §1
Assay [7] relates to HepG2. Description: Lipid lowering activity in human HepG2 cells assessed as decrease in triglyceride level at 10 uM treated 12 hrs post oleic acid addition measured 6 hrs post dose. The essentials: as §1

In the case of `CC(=O)O[C@@H](c1ccccc1)c1cc(=O)c(C(N)=O)cn1CCO`, the IC50 in assay [1], in assay [2], in assay [3] and in assay [4] was above 50 µM throughout. The result in assay [5], in assay [6] and in assay [7] was Active.

Regarding `COC(=O)c1c[nH]c([C@@H](O)c2ccccc2)cc1=O`, the IC50 in assay [1], in assay [2], in assay [3] and in assay [4] was above 50 µM throughout. Further, the outcome in assay [5], in assay [6] and in assay [7] was Active.

`CC(C)CC(=O)NC(=O)c1cn(CCO)c([C@@H](O)c2ccccc2)cc1=O`: the IC50 in assay [1], in assay [2], in assay [3] and in assay [4] was above 50 µM throughout.

On to `NC(=O)c1cn(CCO)c([C@@H](O)c2ccccc2)cc1=O`, for which the IC50 in assay [1], in assay [2], in assay [3] and in assay [4] was above 50 µM throughout.

Turning to `CC(C)CC(=O)NC(=O)c1c[nH]c([C@@H](O)c2ccccc2)cc1=O`, the IC50 in assay [1], in assay [2], in assay [3] and in assay [4] was above 50 µM throughout.

Consider `CC(=O)O[C@@H](c1ccccc1)c1cc(=O)c(C(=O)NC(=O)CC(C)C)cn1CCO`, for which the IC50 in assay [1], in assay [2], in assay [3] and in assay [4] was above 50 µM each time. Also, the result in assay [5], in assay [6] and in assay [7] was Active.

On to `NC(=O)c1c[nH]c([C@@H](O)c2ccccc2)cc1=O`, for which the IC50 in assay [1], in assay [2], in assay [3] and in assay [4] was above 50 µM in each case. Moreover, the result in assay [5], in assay [6] and in assay [7] was Active.
